Source: PubChem (several laboratories)
DAX1 inh-1 – DAX1 (NR0B1) inhibition, primary screen; HEK293T StAR-luciferase reporter, SF-1/DAX-1 repression relief; inhibition, % at 6.8 µM; AID 652010; 1.1% of 370,000 active;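 active = inhibition above the mean over all tested compounds plus 3 SD, cut at about 3.6% in these data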;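 note: 0% = DAX-1 cells with DMSO and 100% = cells lacking DAX-1 with DMSO; higher inhibition means more luminescence from relief of DAX-1 repression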
JMJD2C inh – human JMJD2C demethylase inhibition. inhibition, % at 2.35 µM. GST-JMJD2C(1-420) H3K9me3 demethylation, DELFIA europium. AID 2099. 0.069% of 330,000 active;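 active = more than half of a compound's replicate wells show inhibition beyond 50%, single wells judged on their own value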;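 note: signal counts dimethyl H3K9 product captured on neutravidin plate; 0% = median of DMSO wells and 100% = 0.3 times that DMSO median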
NR2E3 ag-1 – agonists of human NR2E3 nuclear receptor; Q9Y5X4; CHO-S Gal4-NCOR/VP16-NR2E3 two-hybrid, luciferase; inhibition of corepressor binding, % at 3.98 µM; 0.35% of 360,000 active;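 active = inhibition above the mean of all tested compounds plus 3 SD, cut at about 70% in these data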;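 note: 0% = DMSO with NR2E3 transfected cells and 100% = cells lacking NR2E3 construct; higher means lower luciferase signal from less NR2E3 corepressor binding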
Target sequence (Q9Y5X4 whole entry, looked up, the tested form may be a part): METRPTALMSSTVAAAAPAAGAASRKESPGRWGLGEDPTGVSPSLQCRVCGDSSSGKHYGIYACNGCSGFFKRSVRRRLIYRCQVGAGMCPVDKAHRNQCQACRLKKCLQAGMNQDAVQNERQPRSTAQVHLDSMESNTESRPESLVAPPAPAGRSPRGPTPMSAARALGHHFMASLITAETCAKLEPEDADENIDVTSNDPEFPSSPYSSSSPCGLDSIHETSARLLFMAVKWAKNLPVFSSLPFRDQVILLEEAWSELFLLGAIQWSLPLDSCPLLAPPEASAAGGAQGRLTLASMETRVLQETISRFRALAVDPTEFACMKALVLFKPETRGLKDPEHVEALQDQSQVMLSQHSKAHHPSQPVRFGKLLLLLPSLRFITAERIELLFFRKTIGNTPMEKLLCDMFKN
SMARCA2 activ – activators of SMARCA2 function | MG213 cells, MMTV-luciferase reporter, dexamethasone, overnight | activation, % at 9.1 µM | 1% of 370,000 active; in the data active = activation above about 7.8%;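 note: 0% = vehicle wells and 100% = reference activator wells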
NR2E3 ag-2 – activates human photoreceptor nuclear receptor NR2E3. GST-NR2E3/biotin-RetCOR TR-FRET, 1536-well. inhibition of corepressor binding, % at 4.78 µM. 0.12% of 320,000 active;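 active = percent inhibition above the cutoff of mean plus 3 SD of all tested compounds, set per screening campaign, cut at about 20% in these data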;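 note: 0% = DMSO wells and 100% = biotin wells as full block of FRET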
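Format: 1536-well format; test system: GST-NR2E3 and biotin-RetCOR proteins; read-out basis: percent inhibition of TR-FRET ratio; timing: 5 h incubation at 4 °C; detection: time-resolved FRET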
DAX1 inh-2 – inhibits human nuclear receptor DAX1. P51843. HEK293 Gal4-DAX1 luciferase reporter, luminescence. inhibition, % at 6.75 µM. 0.99% of 340,000 active;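 active = inhibition above the mean over all tested compounds plus 3 SD, cut at about 4.2% in these data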;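 note: 0% = DAX1-transfected cells with DMSO and 100% = empty-vector control cells with DMSO; inhibition shows as a rise in luminescence from relieved DAX1 repression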
Target sequence (P51843 207-470 limits assumed): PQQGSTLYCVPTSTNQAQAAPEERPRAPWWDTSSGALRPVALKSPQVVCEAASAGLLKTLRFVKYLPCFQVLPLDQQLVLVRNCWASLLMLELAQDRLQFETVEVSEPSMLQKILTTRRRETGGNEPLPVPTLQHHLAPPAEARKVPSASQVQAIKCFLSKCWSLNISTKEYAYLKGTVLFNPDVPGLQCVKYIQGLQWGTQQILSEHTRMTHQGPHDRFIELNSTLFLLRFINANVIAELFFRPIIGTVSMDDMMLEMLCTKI
DAX1 inh confirm – confirmation of human DAX1 (NR0B1) inhibitors; HEK293T StAR-promoter luciferase reporter, SF-1/DAX-1 repression; shares compounds with DAX1 inh-1; inhibition, % at 6.8 µM; 87% of 2,400 active;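 active = inhibition above the average of every tested compound plus 3 SD, cut at about 3.8% in these data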;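 note: 0% = DAX-1 cells with DMSO and 100% = no DAX-1 control cells with DMSO; active compounds raise luminescence by relieving repression of the StAR reporter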
SF1 AF2mut Luc – counter-screen for DAX1 inhibitors: nonselective inhibitors with SF-1 AF2 mutant | AID 652136 | 78% of 2,400 active | HEK293 StAR-luciferase, luminescence | shares compounds with DAX1 inh-1 | inhibition, % at 6.8 µM;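 active = inhibition above the mean of all tested compounds plus 3 SD, cut at about 3% in these data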;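 note: 0% = DAX-1 transfected cells with DMSO and 100% = cells without DAX-1 with DMSO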
* marks the source's active call; other numbers are inactive results; i = inactive; x = not tested or not shown. This is a sample that favours compounds with a hit; in the whole collection about 3.2% have one here.

SMILES	DAX1 inh-1	JMJD2C inh	NR2E3 ag-1	SMARCA2 activ	NR2E3 ag-2	DAX1 inh-2	DAX1 inh confirm	SF1 AF2mut Luc
CCOC(=O)c1sc(=NC(=O)c2ccc(F)cc2)n(C)c1C	6.8*	4.1	-81.7	3.2	-1.4	0.7	14.8*	7.4*
O=C(O)c1cc(N/N=C/C=C/c2ccccc2)ccc1Cl	8.6*	1.9	-100.4	1.7	-0.4	1.3	11.8*	6.2*
CCCCC(=O)N1CCN(c2nc3ccc(F)cc3s2)CC1	5.2*	5.8	-32.2	-2.7	0.8	0.0	3.5	3.8*
COC(=O)CSc1nnc(NC(=O)c2ccc3c(c2)OCO3)s1	4.7*	-6.7	-102.5	6.8	1.7	0.1	8.7*	3.5*
N#C/C(=C\c1ccc[nH]1)C(=O)Nc1ccccc1F	7.4*	-2.7	-148.2	1.9	x	1.2	9.5*	7.0*
Cc1ccc(NC(=O)Nc2ccc3c(c2)OCO3)cc1F	7.5*	5.0	-131.7	3.1	0.4	0.3	11.9*	9.6*
COCCCN1C(=O)[C@H](CC(=O)NCc2cccs2)[C@]2(C(=O)OC)CCCCC=C12	0.6	x	x	-1.8	x	x	x	x
Clc1ccc(CSc2nc3ccncc3[nH]2)cc1	8.4*	8.8	-154.4	3.8	0.4	-2.8	12.0*	5.9*
O=C(N/N=C/c1ccc2cccnc2c1)c1ccco1	5.0*	10.1	-137.0	4.5	-3.9	0.8	13.7*	7.2*
CCOC(=O)[C@@]12CN(C(=O)OC(C)(C)C)CC=C1N(Cc1ccc(OC)cc1)C(=O)[C@H]2CC(=O)N1CCC(c2ccccc2)CC1	-1.4	x	x	-3.6	x	x	x	x
CCOc1ccc(NC(=O)c2ccco2)cc1S(=O)(=O)N1CCCC1	5.1*	-7.3	-11.2	-1.0	-0.7	0.3	2.9	1.0
O=C(OC12CCCN(C1)/C(=C/c1ccccc1)C2)C1CCCCC1 (stereo not drawn)	-0.5	x	x	-5.2	x	x	x	x
O=C(NCCSc1ccccn1)c1ccc(Cl)cc1	4.5*	-22.5	-160.4	0.1	0.5	1.2	10.2*	4.8*
CCOc1ccc(C(=O)Nc2nnc(SCC(=O)NCC3CCCO3)s2)cc1 (stereo not drawn)	5.4*	-5.0	-44.1	4.8	3.8	-2.6	4.2*	2.1
O=C(/C=C/c1ccc([N+](=O)[O-])cc1)Nc1ncc([N+](=O)[O-])s1	7.4*	x	-52.4	1.1	x	4.0	-5.5	-6.3
Oc1ccc(N=Nc2n[nH]c(-c3ccccc3)n2)cc1	7.1*	4.5	-140.8	1.3	-4.1	0.1	14.9*	9.2*
O=C1c2ccccc2C(=O)C1c1ccnc2ccccc12	5.3*	-2.0	-137.7	6.2	0.8	2.3	-2.0	-4.0
CCOCC(=O)NC1CCc2cc(OC(=O)COCC)c(OC)c(OC)c2-c2ccc(SC)c(=O)cc21 (stereo not drawn)	4.5*	x	15.2	6.0	x	0.8	17.2*	-5.8
Cc1cccn2c(=O)c(C(=O)NC3CCCCC3)c(O)nc12	-0.2	-0.8	2.5	-0.2	-0.7	0.4	x	x
Cc1ccc(C)c(NC(=O)c2ccc3ccccc3n2)c1	5.0*	-9.1	-188.1	7.2	0.2	0.5	14.6*	10.0*
O=C(NCCn1ccc2ccccc21)c1ccc2c(c1)OCO2	4.8*	6.1	-71.6	4.5	0.0	3.2	12.7*	7.9*
COc1ccc(C[N+]2=C(N)N[C@@]3(C=C(C)Cn4c(=O)n(-c5ccccc5)c(=O)n43)C2)c(OC)c1	1.1	x	x	1.6	x	x	x	x
Cc1ccc(NC(=O)/C=C2\NC(=O)CS2)cc1	1.4	-5.1	-42.0	4.4	-0.3	1.4	x	x
CC(C)n1nnnc1C1c2ccccc2C(=O)N1CCc1c[nH]c2ccccc12 (stereo not drawn)	5.5*	x	-68.6	3.1	x	x	2.6	2.3
COc1ccccc1NC(CC(=O)c1ccccc1)C(=O)OCC(=O)c1ccc(C)c(C)c1 (stereo not drawn)	7.8*	1.7	-192.1	6.0	-2.5	3.0	21.2*	8.1*
SMILES	DAX1 inh-1	JMJD2C inh	NR2E3 ag-1	SMARCA2 activ	NR2E3 ag-2	DAX1 inh-2	DAX1 inh confirm	SF1 AF2mut Luc
O=C(CSc1nnc(-c2ccccn2)n1-c1ccccc1)c1ccc(Cl)c(Cl)c1	1.2	x	x	-2.6	x	x	x	x
Cc1ccc2nc(-c3ccc(NC(=O)CN4C(=O)c5ccccc5C4=O)cc3)sc2c1	5.4*	6.4	-166.4	16.4*	0.1	2.2	14.6*	7.4*
COc1ccccc1Cn1c(/C=C/c2ccccc2)nc2ccccc21	0.7	1.6	-71.3	2.8	-0.4	0.1	x	x
Cc1ccnc(Nc2ccc(CCO)cc2)n1	4.8*	x	-93.0	6.9	x	x	9.5*	5.6*
CC(C)(C)c1csc(NC(=O)C2=COCCO2)n1	6.6*	1.8	-119.0	4.8	3.5	1.7	8.2*	5.3*
COc1ccccc1C(=O)Nc1ccncc1	-0.2	-38.5	28.1	0.4	-1.2	-0.4	x	x
CCCCOc1cccc(C2C(C(=O)c3ccc(C)o3)=C(O)C(=O)N2Cc2ccco2)c1 (stereo not drawn)	-1.3	0.2	21.8	3.7	x	-1.0	x	x
Cn1nnnc1SCC(=O)Nc1ccc2c(c1)OCCO2	6.5*	-6.3	-78.6	5.8	-2.0	4.0	8.2*	2.6
S=C(Nc1ccc(Br)cc1)OC1CCC12CCC(c1ccccc1)CC2 (stereo not drawn)	-0.2	x	x	-0.6	x	x	x	x
Cc1cc(NC(=O)CSc2nnc(-c3cccc(F)c3)n2N)no1	5.2*	3.8	-6.1	5.8	1.4	0.1	2.3	1.7
CC(=O)c1cccc(NC(=O)/C(=C\c2ccco2)NC(=O)c2ccco2)c1	4.9*	-2.5	-7.3	-0.6	-3.0	1.3	0.8	0.7
CCc1ccc(NC(=O)NC2CCCCCCC2)cc1	7.9*	9.9	-97.5	6.2	x	4.1	10.4*	5.4*
O=C(COc1ccc(F)cc1)Nc1nc(-c2ccccn2)cs1	-1.8	2.4	32.3	-2.3	-0.3	0.4	x	x
Cn1c(NC(=O)CCC2CCCCC2)cc(=O)n(C)c1=O	5.6*	-7.0	-94.0	1.1	3.0	3.1	12.0*	6.0*
CC(=O)OCC1=C[C@@H]2OC(=O)C3=CO[C@@H](O[C@@H]4O[C@H](CO)[C@@H](O)[C@H](O)[C@H]4O)[C@H]1[C@@H]32	0.2	-0.8	-27.7	-0.1	2.2	-0.5	x	x
C#CCNC(=O)C[C@@H]1C(=O)N(Cc2ccc(OC)cc2)C2=CCN(C(=O)OC(C)(C)C)C[C@]21C(=O)OCC	0.1	x	x	-1.6	x	x	x	x
O=C(/C=C/c1ccco1)Nc1ccc2c(c1)OCO2	6.1*	12.4	-113.5	2.6	-6.7	2.3	10.8*	6.0*
Cc1cccc(NS(=O)(=O)c2cccc(C(=O)NCC3(N4CCCCC4)CCCCC3)c2)c1	5.0*	1.5	12.6	-0.9	-2.8	0.7	3.2	1.5
COc1ccc(S[C@]2(C(=O)N3CCOCC3)CC(=O)N(c3ccc(C#N)cc3)[C@@H]2c2ccc(OC)cc2)cc1	-1.7	x	x	-2.3	x	x	x	x
Cc1csc(NC(=O)c2cc3ccccc3o2)n1	8.6*	-1.8	-146.3	4.2	1.3	-0.7	15.1*	6.1*
O=C(Nc1ccc(Cl)cn1)c1cc2ccccc2o1	4.8*	5.9	-104.2	2.1	2.5	2.1	14.3*	6.8*
Cc1[nH]c2ccccc2c1/C=N/NC(=O)CNC(=O)c1cccs1	0.2	-9.9	0.0	-1.9	-0.7	0.2	x	x
O=C(NC(=S)NN1CCOCC1)c1cc(Br)ccc1Cl	5.2*	4.2	-15.2	-2.7	x	0.3	0.3	0.5
